Published values gathered from unrelated publications.
Lines come from different studies, so protocols differ.
Transmembrane protease serine 6: Transmembrane protease serine 6 (Homo sapiens, UniProt Q8IU80)
MTOR: Serine/threonine-protein kinase mTOR (MTOR, Homo sapiens, UniProt P42345)
BACE1: Beta-secretase 1 (BACE1, Homo sapiens, UniProt P56817)
AVPR2: Vasopressin V2 receptor (AVPR2, Homo sapiens, UniProt P30518)
NPY1R: Neuropeptide Y receptor type 1 (NPY1R, Homo sapiens, UniProt P25929)

Compound	target	test	conditions	inhibition
C[C@@H]1CCCN1CCCCOc1ccc2occc(=O)c2c1	Transmembrane protease serine 6	enzyme activity, inhibitor, fluorescence	10 µM	10%
C#Cc1n[nH]c2c(-c3cn(C(C)c4ccccn4)c(=O)[nH]c3=O)cc(F)cc12 (centres unmarked)	MTOR	enzyme activity, inhibitor	1 µM	-1.6%
CN1CCN(CCOc2ccc3occc(=O)c3c2)CC1	Transmembrane protease serine 6	enzyme activity, inhibitor, fluorescence	10 µM	6%
Cn1cc(-c2cccc(N3CCc4c(sc5c4CC(C)(C)C5)C3=O)c2CO)cc(Nc2ccncn2)c1=O	Protein kinase C delta type (PRKCD, Homo sapiens, UniProt Q05655)	enzyme activity, inhibitor	1 µM	1%
COc1ccc(S(=O)(=O)N2CCCCC2)cc1C	Type-1 angiotensin II receptor (AGTR1, Homo sapiens, UniProt P30556)	ligand displacement, radioligand	10 µM	< 30%
CC(C)CC(CC(=O)NO)N=[N+]=[N-] (centres unmarked)	Endoplasmic reticulum aminopeptidase 2 (ERAP2, Homo sapiens, UniProt Q6P179)	enzyme activity, inhibitor, fluorescence	300 µM	21%
Cc1ncc(C)n2nc(/C=C/c3nc(N4CCCC4)cc(N4CCOCC4)n3)nc12	BACE1	enzyme activity, inhibitor	10 µM	4%
COCc1c(-c2cc3cc(C)cc(OC)c3s2)c2c(N)ncnn2c1CN1CCNC(=O)C1	Serine/threonine-protein kinase Nek5 (NEK5, Homo sapiens, UniProt Q6P3R8)	cell-free assay, competition with immobilised ligand	1 µM	90.1%
CN(CCN1CCC(OC(=O)Nc2ccccc2-c2ccccc2)CC1)C(=O)c1ccc(CN2CCC(C(N)=O)CC2)cc1	AVPR2	ligand displacement, radioligand	1 µM	-7%
CC(C)C[C@H](NC(=O)[C@H](Cc1ccccc1)NC(=O)c1cnccn1)B(O)O	Neutrophil elastase (ELANE, Homo sapiens, UniProt P08246)	enzyme activity, inhibitor	33 µM	36.1%
c1ccc(C(NCCNC(c2ccccc2)c2ccccc2)c2ccccc2)cc1	AVPR2	cell-free assay	10 µM	29%
O=C(Nc1cccnn1)N1CCN([C@@H]2CCOc3cc(C(F)(F)F)ccc32)CC1	BACE1	enzyme activity, inhibitor	20 µM	3%
OC[C@@]12C[C@@H]1[C@@H](n1cnc3c(NC(C4CCCC4)C4CCCC4)nc(Cl)cc31)[C@H](O)[C@@H]2O	Adenosine receptor A3 (ADORA3, Homo sapiens, UniProt P0DMS8)	ligand displacement, radioligand	10 µM	35%
CN1CCN(CCCCOc2ccc3occc(=O)c3c2)CC1	Transmembrane protease serine 6	enzyme activity, inhibitor, fluorescence	10 µM	11%
CCN(CC)CCCC[C@H](NC(=O)[C@H](CC(C)C)NC(=O)[C@H](C)NC(=O)[C@H](Cc1ccccc1)NC(=O)c1ccc(C(C)(C)C)cc1)C(=O)N[C@@H](CO)C(=O)OC	NPY1R	ligand displacement, radioligand	10 µM	-20%
CCCCCCCCCCCC(=O)OC[C@@H](COP(=O)(O)OCCNC(=O)c1ccc(Cn2c(=O)[nH]c3c(N)nc(OCCOC)nc32)cc1)OC(=O)CCCCCCCCCCC	NPY1R	ligand displacement, radioligand	10 µM	11%
C[C@H](C(=O)N[C@H]1COc2ccccc2[C@@H]1S(C)(=O)=O)c1ccc(F)cc1	AVPR2	cell-free assay	10 µM	3%
Cn1cc(-c2cc(F)cc(N3CCn4c(cc5c4CCCC5)C3=O)c2CO)cc(Nc2ccc(N3CCN(C4COC4)CC3)cn2)c1=O	MTOR	enzyme activity, inhibitor	0.1 µM	2%
C#Cc1n[nH]c2c(-c3cn([C@@H](C)c4ccccc4)c(=O)[nH]c3=O)cc(F)cc12	MTOR	enzyme activity, inhibitor	0.1 µM	6.8%
Clc1ccc2c(C3CCN(CCc4c[nH]c5ccccc45)CC3)c[nH]c2c1	Neuronal acetylcholine receptor; alpha4/beta2 (Homo sapiens, UniProt P17787+P43681)	ligand displacement, radioligand	10 µM	3%
